The IC50 is the point on the concentration scale where inhibition reaches its midpoint. As a reminder, the MIC is the lowest concentration found to suppress growth. What is called solubility is the concentration that dissolves in the medium under given conditions. Higher therefore signals a readily soluble substance.

Results on seven compounds are retold here after ChEMBL document CHEMBL1156706, “Structure-activity relationships of novel heteroaryl-acrylonitriles as cytotoxic and antibacterial agents” (Eur J Med Chem, 2008).

≈ marks a conversion by molar mass, not a printed value. Calls of active or inactive are those of the source. The calls are words filed in the database; no cut-off is given here.

Data set [1] relates to YAPC. In words: Cytotoxicity against human YAPC cells after 96 hrs by microtiter assay. The format is functional, cell-based. The essentials:
(§1)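 DSMZ cell lines in RPMI 1640 with 10% FCS. DMF stocks diluted 1000-fold into medium. Continuous exposure 96 h at 37 °C, 5% CO2. Adherent cells stained with crystal violet. IC50 (50% growth inhibition vs untreated control) obtained by least-squares fitting of dose–response curves, averaging 2–5 independent determinations.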

Data set [2] has as its system A-427. In words: Cytotoxicity against human A427 cells after 96 hrs by microtiter assay. Type of data set: functional, cell-based. The note with it: A-427, 96 h. The essentials:
as §1

Data set [3] deals with Staphylococcus epidermidis. Nature of the data set: Antibacterial activity against Staphylococcus epidermis NCTC 14990 after 24 hrs. The format is functional, organism-based. The note with it: NCTC 14990, 24 h. The method in brief: (§2)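 Overnight culture diluted in Mueller–Hinton broth to 10^5 CFU/ml. Compounds dissolved in DMSO and diluted twofold in broth over 0.24–62.5 […]. Tubes inoculated and incubated 24 h at 37 °C. MIC taken as the lowest concentration with no visible growth. Clear tubes were subcultured onto Mueller–Hinton agar, and MBC was taken as the minimal concentration killing the organisms after 24 h.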

For data set [4], the system named is DAN-G. In words: Cytotoxicity against human DAN-G cells after 96 hrs by microtiter assay. Type of data set: functional, cell-based. The method in brief: as §1
The test system of data set [5] is RT-112. Nature of the data set: Cytotoxicity against human RT112 cells after 96 hrs by microtiter assay. The format is functional, cell-based. The note with it: RT-112, 96 h. The essentials:
as §1

Data set [6] deals with 5637. In words: Cytotoxicity against human 5637 cells after 96 hrs by microtiter assay. Type of data set: functional, cell-based. The note with it: Homo sapiens, 5637, 96 h. The method in brief:
as §1

The test system of data set [7] is Staphylococcus aureus. Nature of the data set: Antibacterial activity against Staphylococcus aureus NCTC 4163 after 24 hrs. The note with it: NCTC 4163, 24 h. The format is functional, organism-based. The essentials: as §2
Data set [8] is described as follows: Cytotoxicity against human KYSE520 cells after 96 hrs by microtiter assay. The format is functional, cell-based. The note with it: KYSE-520, 96 h. The essentials:
as §1

In data set [9] the test system is RT-4. Nature of the data set: Cytotoxicity against human RT4 cells after 96 hrs by microtiter assay. Type of data set: functional, cell-based. The note with it: RT-4, 96 h. The essentials:
as §1

Data set [10] has as its system Enterococcus hirae. Nature of the data set: Antibacterial activity against Enterococcus hirae NCTC 10541 after 24 hrs. The format is functional, organism-based. The note with it: NCTC 10541, 24 h. The method in brief: as §2
The test system of data set [11] is SISO. Nature of the data set: Cytotoxicity against human SISO cells after 96 hrs by microtiter assay. The format is functional, cell-based. The method in brief: as §1
The nature of data set [12]: Cytotoxicity against human KYSE70 cells after 96 hrs by microtiter assay. The note with it: KYSE-70, 96 h. The format is functional, cell-based. The essentials: as §1
Data set [13] relates to KYSE-510. In words: Cytotoxicity against human KYSE510 cells after 96 hrs by microtiter assay. Type of data set: functional, cell-based. The note with it: KYSE-510, 96 h. The method in brief: as §1
Data set [14] in a line: Aqueous solubility in phosphate buffered saline at pH 7.4 after 24 hrs. The format is physicochemical. The method in brief: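 Solid added in excess to Dulbecco's PBS, pH 7.4, and stirred in the dark 24 h at room temperature. Suspension filtered through a 0.22 filter. Filtrate absorbance read at each compound's λmax, and dissolved concentration calculated from the extinction coefficient at that wavelength.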

Data set [15] deals with MCF7. Nature of the data set: Cytotoxicity against human MCF7 cells after 96 hrs by microtiter assay. Type of data set: functional, cell-based. The note with it: MCF7, 96 h. The essentials: as §1
The nature of data set [16]: Cytotoxicity against human LCLC-103H cells after 96 hrs by microtiter assay. The format is functional, cell-based. The essentials: as §1
Data set [17] concerns HL-60. In words: Cell cycle arrest in human HL60 cells assessed as accumulation at G0/G1 and G2/M phases at 0.15 uM after 72 hrs by FACS relative to untreated control. For orientation: In flow cytometry, cells or beads pass a laser one at a time.
In data set [18] the test system is HL-60. In words: Cell cycle arrest in human HL60 cells assessed as accumulation at G0/G1 phase at 0.15 uM after 72 hrs by FACS relative to untreated control. The format is functional, cell-based. The essentials: (§3)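 Unsynchronized HL-60 cells treated 24 or 72 h across 0.03–1 µM. Cells fixed in 70% ice-cold ethanol and DNA stained with propidium iodide. Fractions in G0/G1, S and G2/M quantified by flow cytometry and compared with untreated control.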

Data set [19] has as its system HL-60. Nature of the data set: Cell cycle arrest in human HL60 cells assessed as accumulation at G0/G1 and G2/M phases at 0.3 uM after 72 hrs by FACS relative to untreated control.
The test system of data set [20] is HL-60. Nature of the data set: Cell cycle arrest in human HL60 cells assessed as accumulation at G0/G1 phase at 0.3 uM after 72 hrs by FACS relative to untreated control. Type of data set: functional, cell-based. The essentials: as §3
Data set [21] deals with HL-60. In words: Cell cycle arrest in human HL60 cells assessed as accumulation at G2/M phase at 0.15 uM after 72 hrs by FACS relative to untreated control. The format is functional, cell-based. The essentials:
as §3

For data set [22], the system named is HL-60. Nature of the data set: Cell cycle arrest in human HL60 cells assessed as accumulation at G2/M phase at 0.3 uM after 72 hrs by FACS relative to untreated control. Type of data set: functional, cell-based. The essentials:
as §3

For the compound `N#C/C(=C\c1ccc([N+](=O)[O-])o1)c1nc2ccccc2s1`, the IC50 is 2.25 µM in data set [1]; 1.21 µM in data set [2]; 3.84 µM in data set [4]; 1.78 µM in data set [5]; 2.37 µM in data set [6]; 2 µM in data set [8]. Moreover, the IC50 in data set [9] worked out at 4.3 µM; in [11], 2.5 µM; in [12] it was 2.38 µM; in data set [13], 5.44 µM; in data set [15], 3.33 µM; in [16] it was 1.47 µM. For the same compound, the MIC in [3], in data set [7] and in data set [10] was > 210 µM in each case. In addition, the solubility at 24 h in data set [14] stood at 0.7 µM (≈ 0.208 µg/mL).

`N#C/C(=C\c1ccc([N+](=O)[O-])s1)c1nc2ccccc2o1`: the IC50 in [1] came to 1.7 µM; in data set [2], 2.33 µM; in data set [4], 12.6 µM; in data set [5], 3.88 µM; in data set [6], 3.91 µM; in data set [8], 2.76 µM. In addition, the IC50 came out at 6.57 µM in [9]; 14.1 µM in [11]; 5.3 µM in data set [12]; 22.6 µM in [13]; 5.69 µM in data set [15]; 12.1 µM in data set [16]. Besides, the results for the MIC in [3], in data set [7] and in data set [10] were 210 µM (≈ 62.4 µg/mL), 210 µM (≈ 62.4 µg/mL) and > 210 µM, respectively. Also, in data set [14], the solubility at 24 h is < 0.1 µM.

Take `N#C/C(=C\c1ccccn1)c1nc2ccccc2[nH]1`: the IC50 in data set [1] turned out to be 6.58 µM; in data set [2], 2.84 µM; in data set [4], 3.67 µM; in data set [5], 4.73 µM; in data set [6], 2.28 µM; in data set [8], 10.5 µM. Further, the IC50 stood at 2.68 µM in data set [9]; 1.91 µM in data set [11]; 6.82 µM in [12]; 3.67 µM in data set [13]; 8.14 µM in data set [15]; 7.42 µM in [16]. Moreover, the MIC in data set [3] is 215 µM (≈ 52.9 µg/mL); in data set [7], > 215 µM; in data set [10], > 215 µM.

Regarding `N#C/C(=C\c1ccc([N+](=O)[O-])s1)c1nc2ccccc2[nH]1`, the IC50 is 0.21 µM in data set [1]; 0.15 µM in data set [2]; 0.6 µM in data set [4]; 0.44 µM in data set [5]; 0.19 µM in data set [6]; 0.13 µM in data set [8]. Also, the IC50 in [9] amounted to 0.53 µM; in data set [11], 0.48 µM; in data set [12], 0.19 µM; in data set [13] it was 0.4 µM; in data set [15], 0.26 µM; in data set [16], 0.21 µM. The outcome in data set [17], in [18], in data set [19], in [20], in data set [21] and in data set [22] was Active. Further, the MIC in data set [3] is 3.2 µM (≈ 0.948 µg/mL); in [7], 6.4 µM (≈ 1.9 µg/mL); in data set [10], > 210 µM.

As to `N#C/C(=C\c1ccc([N+](=O)[O-])o1)c1nc2ccccc2o1`, the IC50 came out at 2.86 µM in [1]; 1.13 µM in data set [2]; 3 µM in data set [4]; 1.41 µM in [5]; 1.65 µM in data set [6]; 1.68 µM in data set [8]. The IC50 turned out to be 3.98 µM in data set [9]; 2.86 µM in data set [11]; 2.91 µM in data set [12]; 7 µM in data set [13]; 2.87 µM in [15]; 1.33 µM in data set [16]. In addition, the MIC in [3] was 111 µM (≈ 31.2 µg/mL); in [7], 111 µM (≈ 31.2 µg/mL); in data set [10], > 222 µM. Moreover, the solubility at 24 h in data set [14] is < 0.1 µM.

Take `N#C/C(=C\c1ccc([N+](=O)[O-])s1)c1nc2ccccc2s1`: the IC50 was 0.42 µM in [1]; 0.38 µM in data set [2]; 0.72 µM in data set [4]; 0.75 µM in data set [5]; 0.62 µM in data set [6]; 0.46 µM in [8]. Also, the IC50 worked out at 0.92 µM in data set [9]; 0.64 µM in [11]; 0.51 µM in [12]; 0.93 µM in data set [13]; 0.83 µM in data set [15]; 0.88 µM in data set [16]. Also, the MIC was 12 µM (≈ 3.76 µg/mL) in data set [3], 12 µM (≈ 3.76 µg/mL) in [7] and > 200 µM in [10]. The solubility at 24 h in data set [14] is < 0.1 µM.

`N#C/C(=C\c1ccc([N+](=O)[O-])s1)c1nc2cccnc2[nH]1`: the IC50 amounted to 0.3 µM in data set [1]; 0.11 µM in [2]; 0.62 µM in data set [4]; 0.62 µM in data set [5]; 0.17 µM in data set [6]; 0.32 µM in data set [8]. For the same compound, the IC50 is 0.33 µM in data set [9]; 0.53 µM in data set [11]; 0.38 µM in data set [12]; 0.74 µM in data set [13]; 0.2 µM in [15]; 0.11 µM in data set [16]. The MIC in data set [3] worked out at 3.2 µM (≈ 0.951 µg/mL); in data set [7], 6.4 µM (≈ 1.9 µg/mL); in data set [10] it was 210 µM (≈ 62.4 µg/mL). The compound also registered a solubility at 24 h in data set [14] of 0.5 µM (≈ 0.149 µg/mL).
